Data published in PMC4207547 (Journal of Medicinal Chemistry, 2014).
pIC50: −log10 of the molar value. “Also recorded” adds a separate entry of the source.

Legend:
CXCR2 [1] = biological target: T1, CXCR2 (Homo sapiens, UniProt P25025); assay: CXCR2 cell surface expression by flow cytometry in HEK293 cells; type: cell-based; conditions: 10 μM, 60 min exposure
T1 sequence (P25025 1-360): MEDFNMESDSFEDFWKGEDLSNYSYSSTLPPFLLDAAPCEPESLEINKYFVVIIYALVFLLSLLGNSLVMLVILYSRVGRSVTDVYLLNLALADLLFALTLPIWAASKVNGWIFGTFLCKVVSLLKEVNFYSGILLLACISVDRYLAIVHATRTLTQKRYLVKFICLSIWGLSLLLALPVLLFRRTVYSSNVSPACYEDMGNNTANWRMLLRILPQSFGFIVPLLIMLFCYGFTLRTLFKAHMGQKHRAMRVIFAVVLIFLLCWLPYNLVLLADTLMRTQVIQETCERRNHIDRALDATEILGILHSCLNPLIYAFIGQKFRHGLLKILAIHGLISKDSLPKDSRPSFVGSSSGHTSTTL
How it was run: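 Stable HEK293-CXCR2 cells were pretreated with 1% DMSO vehicle or test compound for 60 min; untransfected HEK293 served as negative isotype control. Cells were stained with PE-conjugated anti-human CXCR2 mouse monoclonal (1:100) at 4 °C for 60 min, washed, and fixed in 2% formaldehyde/PBS. PE signal was quantified by flow cytometry; data representative of three independent experiments.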

PAF-induced Ca2+ flux = PAF-induced Ca2+ flux in hPMNs; type: cell-based, human; conditions: for effect on PAF-induced Ca2+ flux, in words: hPMNs, concentrations up to 5 μM
[2] = system: CXCR2-mediated phosphorylation of ERK1/2; assay: CXCL8-induced ERK1/2 phosphorylation in HEK293 cells expressing CXCR2; type: cell-based, human; conditions: 10 μM compound, CXCL8 100 ng/mL, 0–30 min
How it was run: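 G418-selected HEK293 pool stably expressing human CXCR2, 5 × 10^6 cells per 60 mm plate. […] Lysis was at 0, 5, 15 and 30 min in SDS/deoxycholate/Triton buffer with PMSF, aprotinin and leupeptin. Phospho-ERK1/2 and total ERK1/2 were detected by Western blot.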

CXCR2 [3] = biological target: T1, CXCR2; assay: Competition [125I]-CXCL8 binding assay, HEK293-hCXCR2 membranes; conditions: up to 10 μM compound, 25 pM radioligand
CXCR1 and CXCR2 = assay: CXCL8-stimulated Ca2+ flux in hPMNs; type: cell-based, human; conditions: 1 μM compound
How it was run: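 Human PMNs isolated from blood by dextran sedimentation, Histopaque 1077 gradient and hypotonic red-cell lysis (>95% pure, >98% viable). Cells loaded with FLIPR Calcium 3 dye in Ca2+/Mg2+-free HBSS with 10 mM HEPES plus test compound or DMSO (1% final), 37 °C, 30 min. They were then pelleted and resuspended in HBSS with Ca2+/Mg2+, and compound was re-added at the same concentration. Fluorescence was read at 10^5 cells/well: 15 s basal, then agonist injected.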

fMLF-induced Ca2+ flux = fMLF-induced Ca2+ flux in hPMNs; type: cell-based, human; conditions: for effect on fMLF-induced Ca2+ flux, in words: hPMNs, concentrations up to 5 μM
How it was run: (§1)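 Human PMNs were isolated from healthy donor blood by dextran sedimentation, Histopaque 1077 gradient and hypotonic red cell lysis (>95% pure, >98% viable). Cells were dye-loaded (FLIPR Calcium 3) in Ca/Mg-free HBSS with 10 mM HEPES plus test compound or 1% DMSO for 30 min at 37 °C. They were then resuspended in HBSS+ with compound re-added, at 10^5 cells/well. Agonist final: C5a 50 nM, fMLF 10 nM. Fluorescence (ex 485/em 525 nm) was read every 5 s for 240–500 s at room temperature, max–min as % of DMSO control.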

male CD1 Swiss mice = assay: Murine air-pouch model of inflammation; type: in vivo, mouse; conditions: 0.2 mg/kg iv, 3 h before 2% carrageenan; vs positive control cohort, p < 0.01
How it was run: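 Dorsal air pouch in 10–15-week-old male CD1 Swiss mice: 2 mL air sc, reinflated with 1.5 mL next day. Test compound (0.02 or 0.20 mg/kg) in PEG400:DMF:saline 20:20:80, or vehicle, was given iv by tail vein, n = 5 per cohort. After 3 h, 1 mL PBS or 2% carrageenan in PBS was injected into the pouch. Pouch fluid plus a 2 mL PBS wash was collected 4 h later; cells were counted by trypan blue on a hemocytometer. Student's t-test vs carrageenan/vehicle cohort.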

C5a-induced Ca2+ flux = C5a-induced Ca2+ flux in hPMNs; type: cell-based, human; conditions: for effect on C5a-induced Ca2+ flux, in words: hPMNs, concentrations up to 5 μM
How it was run: as §1

O=C(Nc1ccc(F)cc1)c1ccc(SCc2ccccc2B(O)O)nc1 [Compound 7, 2-((5-(4-Fluorophenylcarbamoyl)pyridin-2-ylthio)methyl)phenylboronic acid]
effect on cell surface expression of CXCR2, in words (CXCR2 [1]): did not significantly alter | pIC50 (PAF-induced Ca2+ flux; Homo sapiens, read-out: IC50, PAF-induced Ca2+ flux): < 5.30 | effect on PAF-induced Ca2+ flux, in words (PAF-induced Ca2+ flux): failed to inhibit; also recorded: no inhibition | effect on PAF-induced Ca2+ flux, in words (PAF-induced Ca2+ flux; listed as SX-517): no effect | effect on CXCL8-induced ERK1/2 phosphorylation, in words [2]: completely blocked; also recorded: directly antagonized | effect on CXCL8-induced ERK1/2 phosphorylation, in words ([2]; listed as SX-517): antagonized | competition of [125I]-CXCL8 binding to CXCR2 membranes, in words (CXCR2 [3]): failed to compete | competition of [125I]-CXCL8 binding to CXCR2 membranes, in words (CXCR2 [3]; listed as SX-517): unable to compete | effect on CXCL8-stimulated Ca2+ flux, in words (CXCR1 and CXCR2): completely eliminate | pIC50 (fMLF-induced Ca2+ flux; Homo sapiens, read-out: IC50, fMLF-induced Ca2+ flux): < 5.30 | effect on fMLF-induced Ca2+ flux, in words (fMLF-induced Ca2+ flux): failed to inhibit; also recorded: no inhibition | effect on fMLF-induced Ca2+ flux, in words (fMLF-induced Ca2+ flux; listed as SX-517): no effect | total cell count in inflammatory pouch infiltrate, in words (male CD1 Swiss mice): significant reduction; also recorded: significantly reduced | pIC50 (C5a-induced Ca2+ flux; Homo sapiens, read-out: IC50, C5a-induced Ca2+ flux): < 5.30 | effect on C5a-induced Ca2+ flux, in words (C5a-induced Ca2+ flux): failed to inhibit; also recorded: no inhibition | effect on C5a-induced Ca2+ flux, in words (C5a-induced Ca2+ flux; listed as SX-517): no effect
